Assay results taken from ChEMBL document CHEMBL2157871, “Identification of a novel and orally available benzimidazole derivative as an NPY Y5 receptor antagonist with in vivo efficacy” (Bioorg Med Chem Lett, 2012).

Experiments:
[1] = Kinetic solubility of the compound in 1%DMSO at pH 6.8; format: physicochemical; settings: read-out: Kinetic_solubility
Outline: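 Kinetic solubility measured at pH 6.8 from a 1% DMSO solution.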

Cytochrome P450 3A4 = Cytochrome P450 3A4 (Homo sapiens, UniProt P08684); assay: Inhibition of CYP3A4; format: ADME
[2] = Metabolic stability in rat liver microsomes assessed as compound remaining after 30 mins; format: ADME, Microsome; settings: read-out: Stability
Outline: (§1)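 Human or rat liver microsomes incubated with compound for 30 min. Result given as percent of parent compound remaining.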

Cytochrome P450 2C9 = Cytochrome P450 2C9 (Homo sapiens, UniProt P11712); assay: Inhibition of CYP2C9; format: ADME
Cytochrome P450 1A2 = molecular target: T1, Cytochrome P450 1A2 (Homo sapiens, UniProt P05177); assay: Inhibition of CYP1A2; format: ADME
T1 sequence (P05177 whole entry): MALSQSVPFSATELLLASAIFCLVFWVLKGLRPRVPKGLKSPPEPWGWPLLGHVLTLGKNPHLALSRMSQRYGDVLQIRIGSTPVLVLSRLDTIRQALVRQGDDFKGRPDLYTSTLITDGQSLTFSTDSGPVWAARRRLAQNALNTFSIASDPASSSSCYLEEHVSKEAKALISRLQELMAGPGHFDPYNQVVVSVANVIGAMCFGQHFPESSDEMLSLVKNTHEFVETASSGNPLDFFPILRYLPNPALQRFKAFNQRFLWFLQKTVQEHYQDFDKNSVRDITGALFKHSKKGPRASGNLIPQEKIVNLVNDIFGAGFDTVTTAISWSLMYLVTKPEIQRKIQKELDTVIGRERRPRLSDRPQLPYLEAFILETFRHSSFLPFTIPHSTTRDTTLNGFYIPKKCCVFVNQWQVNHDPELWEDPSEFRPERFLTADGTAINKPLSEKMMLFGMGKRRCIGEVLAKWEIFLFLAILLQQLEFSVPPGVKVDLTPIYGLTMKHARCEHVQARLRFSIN

Cytochrome P450 2C19 = Cytochrome P450 2C19 (Homo sapiens, UniProt P33261); assay: Inhibition of CYP2C19; format: ADME
Cytochrome P450 2D6 = Cytochrome P450 2D6 (Homo sapiens, UniProt P10635); assay: Inhibition of CYP2D6; format: ADME
[3] = molecular target: T2, Neuropeptide Y receptor type 5 (Mus musculus, UniProt O70342); assay: Displacement of [125I]PYY from mouse NPY Y5 receptor
T2 sequence (O70342 whole entry): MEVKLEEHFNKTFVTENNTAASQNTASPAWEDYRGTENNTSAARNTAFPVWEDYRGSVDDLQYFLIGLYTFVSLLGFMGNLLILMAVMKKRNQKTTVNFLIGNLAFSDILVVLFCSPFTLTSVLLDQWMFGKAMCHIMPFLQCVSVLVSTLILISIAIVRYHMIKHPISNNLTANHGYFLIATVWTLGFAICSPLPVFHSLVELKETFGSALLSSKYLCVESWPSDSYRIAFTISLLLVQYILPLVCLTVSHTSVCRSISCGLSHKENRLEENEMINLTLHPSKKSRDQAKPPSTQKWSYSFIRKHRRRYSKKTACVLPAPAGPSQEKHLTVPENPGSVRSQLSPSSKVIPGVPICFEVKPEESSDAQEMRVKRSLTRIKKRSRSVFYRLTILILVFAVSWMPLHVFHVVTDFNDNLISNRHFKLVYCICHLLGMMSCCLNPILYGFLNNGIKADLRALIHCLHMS
Outline: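 Competition binding at mouse NPY Y5 receptors with 125I-PYY as ligand. IC50 is the concentration giving 50% inhibition of total specific binding, taken as the mean of two or more independent assays.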

[4] = Metabolic stability in human liver microsomes assessed as compound remaining after 30 mins; format: ADME, Microsome; settings: read-out: Stability; outline: as §1
Mus musculus [5] = assay: Antiobesity activity in DIO mouse assessed as decrease in [cPP(1 to 7),NPY(19 to 23),Ala(31),Alb(32),Gln(34)]-induced food intake at 12.5 mg/kg, po administered 1 hr prior to [cPP(1 to 7),NPY(19 to 23),Ala(31),Alb(32),Gln(34)]-induction measured at 2 hrs relative to vehicle-treated control; format: functional; parameters: scale not given: the % may be the effect or the level left
Mus musculus [6] = assay: Antiobesity activity in DIO mouse assessed as decrease in [cPP(1 to 7),NPY(19 to 23),Ala(31),Alb(32),Gln(34)]-induced food intake at 12.5 mg/kg, po administered 1 hr prior to [cPP(1 to 7),NPY(19 to 23),Ala(31),Alb(32),Gln(34)]-induction measured at 4 hrs relative to vehicle-treated control; format: functional; parameters: scale not given: the % may be the effect or the level left
Outline: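 Diet-induced obese mice dosed orally at 12.5 mg/kg 1 h before icv injection of a Y5-selective agonist (0.1 nmol). Cumulative food intake recorded over the following 4 h.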

Sequence of Cytochrome P450 2C9 (P11712 whole entry): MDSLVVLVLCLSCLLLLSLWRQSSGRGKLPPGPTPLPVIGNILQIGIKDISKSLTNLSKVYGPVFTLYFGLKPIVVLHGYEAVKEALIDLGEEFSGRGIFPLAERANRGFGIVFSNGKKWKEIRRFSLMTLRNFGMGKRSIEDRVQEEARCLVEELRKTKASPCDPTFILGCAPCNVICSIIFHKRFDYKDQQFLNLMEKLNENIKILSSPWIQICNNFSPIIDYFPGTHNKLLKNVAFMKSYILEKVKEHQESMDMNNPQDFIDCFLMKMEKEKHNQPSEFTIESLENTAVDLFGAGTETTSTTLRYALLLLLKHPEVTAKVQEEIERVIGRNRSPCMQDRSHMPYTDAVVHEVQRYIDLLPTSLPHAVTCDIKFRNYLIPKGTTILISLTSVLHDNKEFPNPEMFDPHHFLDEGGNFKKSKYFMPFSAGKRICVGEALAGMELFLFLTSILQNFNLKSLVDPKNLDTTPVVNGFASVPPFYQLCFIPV
Sequence of Cytochrome P450 3A4 (P08684 whole entry): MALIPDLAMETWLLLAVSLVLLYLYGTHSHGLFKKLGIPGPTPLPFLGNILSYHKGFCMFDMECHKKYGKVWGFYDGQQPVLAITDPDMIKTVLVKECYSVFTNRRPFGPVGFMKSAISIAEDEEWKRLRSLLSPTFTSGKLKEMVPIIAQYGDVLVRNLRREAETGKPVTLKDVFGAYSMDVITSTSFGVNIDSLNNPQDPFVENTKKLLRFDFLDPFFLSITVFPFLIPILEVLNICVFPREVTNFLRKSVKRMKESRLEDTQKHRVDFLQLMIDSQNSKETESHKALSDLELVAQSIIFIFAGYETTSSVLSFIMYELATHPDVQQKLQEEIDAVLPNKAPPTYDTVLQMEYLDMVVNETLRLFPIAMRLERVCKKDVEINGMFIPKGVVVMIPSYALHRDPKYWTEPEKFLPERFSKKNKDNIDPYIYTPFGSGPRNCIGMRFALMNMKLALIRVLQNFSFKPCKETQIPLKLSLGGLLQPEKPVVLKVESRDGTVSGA
Sequence of Cytochrome P450 2C19 (P33261 whole entry): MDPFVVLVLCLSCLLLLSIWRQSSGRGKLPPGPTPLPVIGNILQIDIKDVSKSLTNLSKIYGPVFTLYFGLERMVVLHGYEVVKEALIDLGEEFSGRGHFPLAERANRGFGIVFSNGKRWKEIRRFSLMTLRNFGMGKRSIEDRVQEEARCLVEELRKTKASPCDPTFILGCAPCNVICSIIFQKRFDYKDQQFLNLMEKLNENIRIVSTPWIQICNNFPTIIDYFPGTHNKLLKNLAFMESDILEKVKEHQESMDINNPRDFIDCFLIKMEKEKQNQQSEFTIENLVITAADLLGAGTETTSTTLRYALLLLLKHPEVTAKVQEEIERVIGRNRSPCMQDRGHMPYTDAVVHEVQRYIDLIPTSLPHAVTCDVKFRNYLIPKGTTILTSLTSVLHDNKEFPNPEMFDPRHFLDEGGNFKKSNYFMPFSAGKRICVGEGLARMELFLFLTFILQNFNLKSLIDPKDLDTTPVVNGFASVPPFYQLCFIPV
Sequence of Cytochrome P450 2D6 (P10635 whole entry): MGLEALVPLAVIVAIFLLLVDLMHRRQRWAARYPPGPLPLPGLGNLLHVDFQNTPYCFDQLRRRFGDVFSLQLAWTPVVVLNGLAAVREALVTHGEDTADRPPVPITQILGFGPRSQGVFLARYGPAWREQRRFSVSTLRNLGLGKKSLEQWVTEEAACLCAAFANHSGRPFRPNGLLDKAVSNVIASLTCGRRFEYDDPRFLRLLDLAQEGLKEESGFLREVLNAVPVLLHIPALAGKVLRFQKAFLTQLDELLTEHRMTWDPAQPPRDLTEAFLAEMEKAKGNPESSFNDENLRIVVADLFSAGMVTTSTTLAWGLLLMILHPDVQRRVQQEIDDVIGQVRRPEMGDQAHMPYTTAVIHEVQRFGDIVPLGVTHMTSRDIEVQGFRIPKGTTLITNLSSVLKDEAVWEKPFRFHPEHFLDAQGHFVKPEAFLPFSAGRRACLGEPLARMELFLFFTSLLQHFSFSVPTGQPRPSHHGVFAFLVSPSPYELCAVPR

Structure (SMILES)	solubility kinetic [1]	INH (Cytochrome P450 3A4) [µM]	remaining at 0.5 h [2] [%]	INH (Cytochrome P450 2C9) [µM]	INH (Cytochrome P450 1A2) [µM]	INH (Cytochrome P450 2C19) [µM]	INH (Cytochrome P450 2D6) [µM]	IC50 [3] [nM]	remaining at 0.5 h [4] [%]	Activity (Mus musculus [5]) [%]	Activity (Mus musculus [6]) [%]
CCS(=O)(=O)c1ccc2[nH]c(N3CCOC(c4ccc(F)cc4)C3)nc2c1 (configuration not stated)	> 50 µM	> 20	87.1	> 20	> 20	> 20	> 20	1.05	92.4	–	–
CCCS(=O)(=O)c1ccc2nc(N3CCOC(c4ccccc4)C3)[nH]c2c1 (configuration not stated)	> 50 µM	> 20	45.9	> 20	> 20	19	> 20	0.6	77.9	–	–
CCS(=O)(=O)c1ccc2[nH]c(N3CCOC(c4ccc(C)cc4)C3)nc2c1 (configuration not stated)	21.6 µM	> 20	34	> 20	> 20	17	> 20	0.8	87.8	–	–
CC(C)CS(=O)(=O)c1ccc2[nH]c(N3CCOC(c4ccccc4)C3)nc2c1 (configuration not stated)	43.2 µM	9.3	2.4	17	> 20	> 20	> 20	0.28	55.1	–	–
CCCS(=O)(=O)c1ccc2[nH]c(C3CCOC(c4ccccc4)C3)nc2c1 (mixture of isomers)	> 50 µM	> 20	74	> 20	> 20	20	> 20	17.2	65	–	–
CCCS(=O)(=O)c1ccc2nc(C3CCC(=O)N(c4ccccc4)C3)[nH]c2c1 (configuration not stated)	> 50 µM	> 20	62	> 20	> 20	> 20	> 20	193	81.1	–	–
CCS(=O)(=O)c1ccc2[nH]c(N3CCO[C@H](c4ccccc4)C3)nc2c1	–	–	–	–	–	–	–	–	–	67.2	71
CCCS(=O)(=O)c1ccc2[nH]c(C3CN(c4ccccc4)CCO3)nc2c1 (configuration not stated)	> 50 µM	> 20	7.5	> 20	> 20	> 20	> 20	15.9	66.1	–	–
CC(C)S(=O)(=O)c1ccc2nc(N3CCOC(c4ccccc4)C3)[nH]c2c1 (configuration not stated)	> 50 µM	16	49.5	> 20	15	19	> 20	1.33	87	–	–
CCS(=O)(=O)c1ccc2[nH]c(N3CCOC(c4ccc(OC)cc4)C3)nc2c1 (configuration not stated)	> 50 µM	> 20	48	> 20	> 20	> 20	> 20	3.03	81	–	–
CCS(=O)(=O)c1ccc2[nH]c(N3CCOC(c4ccc(Cl)cc4)C3)nc2c1 (configuration not stated)	38.1 µM	13	87.2	> 20	9.2	9.1	18	0.85	94.6	–	–
CCCS(=O)(=O)c1ccc2[nH]c(N3CCC(c4ccccc4)C3)nc2c1 (configuration not stated)	15.4 µM	14	19.2	17	> 20	> 20	> 20	1.01	74.9	–	–
CCS(=O)(=O)c1ccc2nc(N3CCOC(c4ccccc4)C3)[nH]c2c1 (configuration not stated)	> 50 µM	> 20	76.1	> 20	> 20	> 20	> 20	0.43	89	56	42.7
CCCS(=O)(=O)c1ccc2[nH]c(N3CCNC(c4ccccc4)C3)nc2c1 (configuration not stated)	> 50 µM	> 20	44	> 20	> 20	> 20	> 20	6.82	64.4	–	–

The next lines start with results.

solubility kinetic [1]	INH (Cytochrome P450 3A4) [µM]	remaining at 0.5 h [2] [%]	INH (Cytochrome P450 2C9) [µM]	INH (Cytochrome P450 1A2) [µM]	INH (Cytochrome P450 2C19) [µM]	INH (Cytochrome P450 2D6) [µM]	IC50 [3] [nM]	remaining at 0.5 h [4] [%]	Structure (SMILES)	Activity (Mus musculus [5]) [%]	Activity (Mus musculus [6]) [%]
> 50 µM	15	63.5	> 20	> 20	> 20	> 20	0.21	85	O=S(=O)(CC(F)(F)F)c1ccc2[nH]c(N3CCOC(c4ccccc4)C3)nc2c1 (configuration not stated)	–	–
> 50 µM	> 20	21.1	> 20	> 20	> 20	> 20	4.99	21.9	CCCS(=O)(=O)c1ccc2nc(N3CCN(C)C(c4ccccc4)C3)[nH]c2c1 (configuration not stated)	–	–
1.6 µg/mL	–	–	–	–	–	–	4.6	–	CC(C)(C)S(=O)(=O)N[C@H]1CC[C@H](C(=O)Nc2ccc(C(F)(F)F)cn2)CC1 [VELNEPERIT]	–	–
19.1 µM	6.9	2.2	9.4	> 20	12	13	0.29	45.2	CCCS(=O)(=O)c1ccc2nc(N3CCCC(c4ccccc4)C3)[nH]c2c1 (configuration not stated)	–	–
10.7 µM	14	56.4	> 20	> 20	> 20	> 20	4.27	78.5	CC(C)(C)S(=O)(=O)c1ccc2[nH]c(N3CCOC(c4ccccc4)C3)nc2c1 (configuration not stated)	–	–
3.7 µM	2.3	67.9	4.5	17	1.7	5.5	0.73	81.7	O=S(=O)(c1ccc2nc(N3CCOC(c4ccccc4)C3)[nH]c2c1)C(F)(F)F (configuration not stated)	–	–
11.6 µM	8.2	37.8	11	18	17	18	1.43	60.2	CC(C)(C(F)(F)F)S(=O)(=O)c1ccc2nc(N3CCOC(c4ccccc4)C3)[nH]c2c1 (configuration not stated)	–	–
